Active and inactive are the calls of the source. The calls are words filed in the database; no cut-off is given here.
Tests used:
[1] = Inhibition of TNFalpha-induced NFkappaB activation in mouse C2C12 cells incubated for 24 hrs prior to TNFalpha induction measured after 24 hrs by luciferase reporter gene assay; assay type: cell-based
In short: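 C2C12 myoblasts in growth medium and myotubes in differentiating medium, each stably carrying an NF-κB response element–luciferase reporter. Cells were washed, lysed and luciferase read; TNF-α alone was set as 100%. IC50 was calculated. SD shown.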

[2] = target: T1, Glucocorticoid receptor (Mus musculus) (UniProt P06537); test: Induction of glucocorticoid receptor nuclear translocation in mouse C2C12 cells at 1 x 10^-5 to 1.69 x 10^-10 M by chemiluminescence assay relative to control; assay type: cell-based
T1 sequence (whole entry): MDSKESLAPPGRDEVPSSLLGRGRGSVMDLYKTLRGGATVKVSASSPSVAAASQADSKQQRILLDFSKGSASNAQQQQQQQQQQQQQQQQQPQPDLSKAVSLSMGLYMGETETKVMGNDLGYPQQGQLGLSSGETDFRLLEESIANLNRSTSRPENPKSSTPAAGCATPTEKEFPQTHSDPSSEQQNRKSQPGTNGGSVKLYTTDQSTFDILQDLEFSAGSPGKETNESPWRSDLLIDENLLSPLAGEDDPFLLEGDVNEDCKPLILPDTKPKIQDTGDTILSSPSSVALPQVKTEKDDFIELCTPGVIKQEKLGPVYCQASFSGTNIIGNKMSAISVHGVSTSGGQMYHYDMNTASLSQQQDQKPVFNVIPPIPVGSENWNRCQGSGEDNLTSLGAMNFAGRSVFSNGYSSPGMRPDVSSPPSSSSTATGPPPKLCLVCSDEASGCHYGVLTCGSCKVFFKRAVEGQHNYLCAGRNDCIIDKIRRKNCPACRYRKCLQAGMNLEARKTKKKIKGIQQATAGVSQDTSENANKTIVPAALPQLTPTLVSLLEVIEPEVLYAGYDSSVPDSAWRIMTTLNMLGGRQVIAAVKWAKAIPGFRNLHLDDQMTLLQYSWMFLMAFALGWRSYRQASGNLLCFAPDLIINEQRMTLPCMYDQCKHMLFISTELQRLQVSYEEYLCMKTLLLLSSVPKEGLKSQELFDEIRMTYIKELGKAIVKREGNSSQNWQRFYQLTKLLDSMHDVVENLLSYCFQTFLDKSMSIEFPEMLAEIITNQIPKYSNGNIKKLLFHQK
In short: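 GR nuclear translocation measured by DiscoveRx in PathHunter cells using enzyme-fragment complementation. ProLink-tagged GR recruits a nuclear steroid receptor co-activator peptide fused to the enzyme acceptor, giving a chemiluminescent signal.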

C2C12 = test: Cytotoxicity against mouse C2C12 cells assessed as cell viability at 0.01 to 100 ug/mL after 24 hrs by MTT assay; assay type: cell-based; conditions: c2c12, 24 h
In short: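 MTT viability run on C2C12 cells grown and treated alongside the NF-κB reporter plates, with drug at 0.01–100 µg/ml and DMSO vehicle. Viability is expressed as percent of untreated cells. A one-way repeated-measures ANOVA tested for a concentration effect.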

[3] = target: T2, Glucocorticoid receptor (Homo sapiens) (UniProt P04150); test: Transactivation of glucocorticoid receptor in HEK293 cells co-transfected with GRE assessed as induction of GRE-dependent gene expression at 100 ug/ml after 6 hrs by luciferase reporter gene assay; assay type: cell-based
T2 sequence (whole entry): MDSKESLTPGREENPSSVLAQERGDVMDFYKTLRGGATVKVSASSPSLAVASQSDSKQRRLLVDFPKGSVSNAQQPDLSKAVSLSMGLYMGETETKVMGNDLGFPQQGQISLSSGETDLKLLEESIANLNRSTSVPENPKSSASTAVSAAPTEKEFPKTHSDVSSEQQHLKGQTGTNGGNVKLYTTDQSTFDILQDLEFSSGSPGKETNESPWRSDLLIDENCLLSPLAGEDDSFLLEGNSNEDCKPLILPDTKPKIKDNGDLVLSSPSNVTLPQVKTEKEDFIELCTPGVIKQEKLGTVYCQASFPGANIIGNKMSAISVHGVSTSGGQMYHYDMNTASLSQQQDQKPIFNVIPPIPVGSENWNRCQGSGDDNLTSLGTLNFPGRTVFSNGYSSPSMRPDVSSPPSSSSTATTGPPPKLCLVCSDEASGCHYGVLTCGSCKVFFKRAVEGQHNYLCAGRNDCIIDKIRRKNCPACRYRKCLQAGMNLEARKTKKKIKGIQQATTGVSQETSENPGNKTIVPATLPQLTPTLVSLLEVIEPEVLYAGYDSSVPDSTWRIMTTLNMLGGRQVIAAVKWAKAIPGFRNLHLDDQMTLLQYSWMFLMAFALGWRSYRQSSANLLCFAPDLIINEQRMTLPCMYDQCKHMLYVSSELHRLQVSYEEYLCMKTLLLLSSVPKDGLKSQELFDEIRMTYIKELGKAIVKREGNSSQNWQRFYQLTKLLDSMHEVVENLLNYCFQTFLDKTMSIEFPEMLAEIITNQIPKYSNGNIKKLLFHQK
In short: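 HEK-293 cells stably transfected with a GRE-driven luciferase reporter were exposed to drug at 0.01–100 μg/ml for 6 h. Cells were washed with PBS and lysed, and luciferase activity was measured by luminometer.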

Liver microsomes = test: Metabolic stability in rat liver microsomes at 2 uM measured at 1 hr; assay type: ADME, Microsome
In short: (§1)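 Liver microsomes (human, or male monkey, dog, rat or mouse) at 0.5 mg/mL final with 2 µM compound, 5 mM MgCl2 and 5 mM PBS. The reaction was started with 1 mM NADPH and run at 37 °C. Verapamil was the positive control; water replaced NADPH in the negative control. Read-out was percent parent remaining at 1 h.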

[4] = Terminal half life in CD1 mouse at 50 mg/kg, po; assay type: ADME, organism-based; design: dose 50 mg/kg, route oral; conditions: in vivo, read-out: beta t1/2 (converted)
In short: (§2)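 CD1 mice (n = 3 per compound) were dosed orally at 50 mg/kg as an aqueous emulsion in 30% Labrafil. Blood was drawn at 0, 5, 15 and 30 min and 1, 2, 4, 8 and 24 h. Bioavailability and other parameters were calculated from the plasma profiles and compared against the intravenous arm.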

[5] = Mean residence time in CD1 mouse at 10 mg/kg, iv; assay type: ADME, organism-based; design: dose 10 mg/kg, route intravenous; conditions: in vivo
In short: (§3)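 CD1 mice (n = 3 per compound) given 10 mg/kg as a single tail-vein injection in a pH 7.0 solution of 10% ethanol plus PEG400 (some compounds also with 10% DMSO). Blood was sampled at 0, 5, 15 and 30 min and 1, 2, 4, 8 and 24 h. Parameters were derived from the plasma concentration–time profiles.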

[6] = Volume of distribution at steady state in CD1 mouse at 10 mg/kg, iv; assay type: ADME, organism-based; design: dose 10 mg/kg, route intravenous; conditions: in vivo, read-out: Vdss; in short: as §3
[7] = AUClast in CD1 mouse at 10 mg/kg, iv; assay type: ADME, organism-based; design: time 0 - last, dose 10 mg/kg, route intravenous; conditions: plasma; in short: as §3
[8] = Tmax in CD1 mouse at 10 mg/kg, iv; assay type: ADME, organism-based; design: dose 10 mg/kg, route intravenous; conditions: in vivo; in short: as §3
[9] = Terminal half life in CD1 mouse at 10 mg/kg, iv; assay type: ADME, organism-based; design: dose 10 mg/kg, route intravenous; conditions: in vivo, read-out: beta t1/2 (converted); in short: as §3
[10] = Tmax in CD1 mouse at 50 mg/kg, po; assay type: ADME, organism-based; design: dose 50 mg/kg, route oral; conditions: in vivo; in short: as §2
[11] = Metabolic stability in mouse liver microsomes assessed as compound remaining at 2 uM measured at 1 hr; assay type: ADME, Microsome; conditions: read-out: Stability; in short: as §1
Mus musculus [12] = test: Total unbound Cmax in CD1 mouse at 10 mg/kg, iv; assay type: ADME, organism-based; design: dose 10 mg/kg, route intravenous; conditions: in vivo
Mus musculus [13] = test: Total unbound AUC (0 to infinity) in CD1 mouse at 10 mg/kg, iv; assay type: ADME, organism-based; design: dose 10 mg/kg, route intravenous; conditions: in vivo
Mus musculus [14] = test: Total unbound AUC (0 to infinity) in CD1 mouse at 50 mg/kg, po; assay type: ADME, organism-based; design: dose 50 mg/kg, route oral; conditions: in vivo
Mus musculus [15] = test: Oral bioavailability in CD1 mouse at 50 mg/kg; assay type: ADME, organism-based; conditions: in vivo; in short: as §2
[16] = Metabolic stability in human liver microsomes assessed as compound remaining at 2 uM measured at 1 hr; assay type: ADME, Microsome; conditions: read-out: Stability; in short: as §1
[17] = Clearance in CD1 mouse at 10 mg/kg, iv; assay type: ADME, organism-based; design: dose 10 mg/kg, route intravenous; conditions: in vivo; in short: as §3
[18] = AUClast in CD1 mouse at 50 mg/kg, po; assay type: ADME, organism-based; design: time 0 - last, dose 50 mg/kg, route oral; conditions: plasma; in short: as §2
[19] = Metabolic stability in dog liver microsomes assessed as compound remaining at 2 uM measured at 1 hr; assay type: ADME, Canis lupus familiaris, Microsome; conditions: read-out: Stability; in short: as §1
Mus musculus [20] = test: Total unbound Cmax in CD1 mouse at 50 mg/kg, po; assay type: ADME, organism-based; design: dose 50 mg/kg, route oral; conditions: in vivo
[21] = Metabolic stability in monkey liver microsomes assessed as compound remaining at 2 uM measured at 1 hr; assay type: ADME, Macaca mulatta, Microsome; conditions: rhesus monkey, read-out: Stability; in short: as §1

Row | Structure (SMILES) | EC50 [1] [nM] | Activity [2] [%] | Activity (C2C12) | further results
1 | C[C@]12C=CC(=O)C=C1CC[C@@H]1C2=CC[C@]2(C)C(C(=O)CO)=CC[C@@H]12 | 495 | 16.7 | – | –
2 | CC[C@@H]1C[C@H]2[C@@H]3CCC4=CC(=O)C=C[C@]4(C)C3=CC[C@]2(C)[C@H]1C(=O)CO | 89.5 | 27 | Toxic | –
3 | CC(=O)OCC(=O)[C@@]1(O)CC[C@H]2[C@@H]3CCC4=CC(=O)CC[C@]4(C)C3=CC[C@@]21C | – | 51.5 | – | Activity [3]: inactive
4 | C[C@]12CCC(=O)C=C1CC[C@@H]1C2=CC[C@@]2(C)[C@H]1CC[C@]2(O)C(=O)CO | 62.9 | 49.2 | – | –
5 | C[C@]12CCC(=O)C=C1CC[C@@H]1C2=CC[C@@]2(C)[C@H]1CC[C@]2(O)C(=O)CN1CCOCC1 | 1740 | 28.7 | – | –
6 | CCCN(CCC)CC(=O)[C@@]1(O)CC[C@H]2[C@@H]3CCC4=CC(=O)CC[C@]4(C)C3=CC[C@@]21C | – | 21.8 | – | –
7 | CCCN(CCC)CC(=O)[C@H]1[C@H](C)C[C@H]2[C@@H]3CCC4=CC(=O)CC[C@]4(C)C3=CC[C@@]21C | 723 | 37.7 | Non-toxic | –
8 | C[C@]12CCC(=O)C=C1CC[C@@H]1C2=CC[C@@]2(C)[C@H]1CC[C@]2(O)C(=O)CN1CCCC1 | 1850 | 24.7 | – | –
9 | CC(=O)OCC(=O)C1=CC[C@H]2[C@@H]3CCC4=CC(=O)C=C[C@]4(C)C3=CC[C@]12C | – | 15.3 | – | –
10 | C[C@@H]1C[C@H]2[C@@H]3CCC4=CC(=O)CC[C@]4(C)C3=CC[C@]2(C)[C@H]1C(=O)CN1CCCC1 | – | 19.9 | Non-toxic | –
11 | C[C@H]1C[C@H]2[C@@H]3CCC4=CC(=O)C=C[C@]4(C)C3=CC[C@]2(C)[C@@]1(O)C(=O)CO | – | 44.5 | Non-toxic | –
12 | CN1CCN(CC(=O)[C@@]2(O)CC[C@H]3[C@@H]4CCC5=CC(=O)CC[C@]5(C)C4=CC[C@@]32C)CC1 | 5780 | 23.5 | – | –
13 | C[C@@H]1C[C@H]2[C@@H]3CCC4=CC(=O)C=C[C@]4(C)C3=CC[C@]2(C)[C@H]1C(=O)CO | 56.4 | 54.2 | Non-toxic | Activity [3]: inactive; Stability (Liver microsomes): Unstable; half-life [4]: 39.5 min; MRT [5]: 17.3 min; Vd [6]: 0.874 L/kg; AUC(0-t) [7]: 3450 ng·h/mL; Tmax [8]: 5 min; half-life [9]: 40 min; Tmax [10]: 60 min; remaining at 1 h, 2 µM [11]: 34%; fCmax (Mus musculus [12]): 8637 ng/mL; fAUC (Mus musculus [13]): 3457 ng·h/mL; fAUC (Mus musculus [14]): 22031 ng·h/mL; F (Mus musculus [15]): 128%; remaining at 1 h, 2 µM [16]: ≥ 80%; clearance [17]: 48.2 mL/min/kg; AUC(0-t) [18]: 22000 ng·h/mL; remaining at 1 h, 2 µM [19]: ≥ 80%; fCmax (Mus musculus [20]): 10203 ng/mL; remaining at 1 h, 2 µM [21]: ≥ 80%
14 | CC(=O)OCC(=O)[C@H]1[C@H](C)C[C@H]2[C@@H]3CCC4=CC(=O)C=C[C@]4(C)C3=CC[C@@]21C | 54.1 | 48.8 | Non-toxic | Activity [3]: inactive
15 | CCCC[C@@H]1C[C@H]2[C@@H]3CCC4=CC(=O)C=C[C@]4(C)C3=CC[C@]2(C)[C@H]1C(=O)CO | > 10000 | 6.9 | Toxic | –
16 | C[C@@H]1C[C@H]2[C@@H]3CCC4=CC(=O)CC[C@]4(C)C3=CC[C@]2(C)[C@H]1C(=O)CN1CCN(C)CC1 | > 10000 | 14.7 | Non-toxic | –
17 | C[C@]12C=CC(=O)C=C1CC[C@@H]1C2=CC[C@@]2(C)[C@H]1CC[C@]2(O)C(=O)CO | 129 | 57.6 | – | –
18 | CCCC[C@@H]1C[C@H]2[C@@H]3CCC4=CC(=O)CC[C@]4(C)C3=CC[C@]2(C)[C@H]1C(=O)CO | > 10000 | 8.5 | Toxic | –
19 | C[C@@H]1C[C@H]2[C@@H]3CCC4=CC(=O)CC[C@]4(C)C3=CC[C@]2(C)[C@H]1C(=O)CN1CCOCC1 | 5240 | 22.7 | Non-toxic | –

Reference: ChEMBL document CHEMBL2346557 (Bioorg Med Chem, 2013)
